Results on 95 compounds are retold here after ChEMBL document CHEMBL4513216, “Probing the Open Global Health Chemical Diversity Library for Multistage-Active Starting Points for Next-Generation Antimalarials” (ACS Infect Dis, 2020).

This data set can be described thus: Toxicity liver stage against HepG2, at 10uM. In kind it is cell-based. Further details: test concentration 10 uM, cell line HepG2-A16-CD81EGFP. Conditions: human, HepG2-A16-CD81EGFP cells; read-out: INHIBITION
Summed up:
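Uninfected HepG2-A16-CD81EGFP cells, 3 × 10^3 per well, 1536-well, plated on prespotted compound at 10 μM final, parasite-free screening media added to match infected plates; puromycin 10 μM positive, DMSO 0.5% negative; run in parallel with 48 h PbLuc assay at 37 °C, 5% CO2; viability by CellTiter-Glo luminescence, normalized to controls.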
For `Cc1nn(C)c(N(C)C)c1CNC(C)COc1ccc(F)cc1` (stereo not given), the cytotoxicity at 10 µM was -4.38%.

`COC(=O)Cn1cccc(S(=O)(=O)N2CCC(C)CC2)c1=O`: the cytotoxicity at 10 µM is -2.85%.

On to `CC(=O)NCCNC(=O)NCCCc1cccc(F)c1`, for which the cytotoxicity at 10 µM amounted to 10.5%.

With `O=C(NCc1cncc2c1CCN(Cc1cccs1)C2)C1CC1`, the cytotoxicity at 10 µM was determined as 2.13%.

Consider `CCc1ccc(C(=O)N2CCC(O)(CN3CCOCC3)C(C)(C)C2)[nH]1` (stereo not given), for which the cytotoxicity at 10 µM was 0.542%.

`COCCOc1cccc(C(=O)N2CCCC(n3cccn3)C2)c1` (stereo not given): the cytotoxicity at 10 µM was -7.81%.

`O=C(CCc1ccccn1)N1CCCC(N2CCNC2=O)C1` (stereo not given): the cytotoxicity at 10 µM was 6.99%.

For `Cc1nn(C)c(C)c1C(=O)N1CCOCC1CC(=O)c1ccco1` (stereo not given), the cytotoxicity at 10 µM was -11.4%.

As to `Cc1cnn(CC2CN(Cc3nc(C)c4ccccc4n3)CCO2)c1` (stereo not given), the cytotoxicity at 10 µM is -35.6%.

For `CCn1ccc2ccnc(CC3CN(C(=O)c4ccc(F)cc4)C3)c21`, the cytotoxicity at 10 µM is -3.3%.

As to `Cc1nc(C(=O)Nc2cccnc2)c(C(C)C)s1`, the cytotoxicity at 10 µM is -2.36%.

In the case of `CCCS(=O)(=O)N1CCOC2(CCCN(Cc3ccccn3)C2)C1` (stereo not given), the cytotoxicity at 10 µM is -0.58%.

On to `Cc1ccc(NCc2cncc3c2CCN(C(=O)C2CC=CC2)C3)nn1`, for which the cytotoxicity at 10 µM was -2.42%.

For the compound `Cc1cnn(CCNCC(=O)N2CCN(c3ncccn3)CC2)c1`, the cytotoxicity at 10 µM was -0.0264%.

For `Cc1cnc(C)c(-c2cc(O)c3c(c2)CN(Cc2nccs2)CCO3)n1`, the cytotoxicity at 10 µM stood at 1.69%.

Take `Cc1cccc(N2CCC3(CCCN3Cc3cn(C)nc3C)CC2)n1`: the cytotoxicity at 10 µM is -4.78%.

Regarding `CC[C@H]1CN(S(=O)(=O)c2ccccc2)CC[C@H]1CC(=O)O`, the cytotoxicity at 10 µM came to 1.7%.

As to `CN(C)S(=O)(=O)N1CC[C@]2(C[C@H](OCc3ccncc3)CO2)C1`, the cytotoxicity at 10 µM worked out at 1.23%.

As for `Cc1nc(C)n(CC2CCCCN2CC(=O)Nc2nncs2)n1` (stereo not given), the cytotoxicity at 10 µM was 4.62%.

As for `OC(CN1CCOCC1)c1ccc(OC(F)(F)F)cc1` (stereo not given), the cytotoxicity at 10 µM is -9.36%.

As for `O=C(O)C1(n2cccn2)CCN(c2nc(-c3ccccc3)no2)CC1`, the cytotoxicity at 10 µM turned out to be 7.47%.

In the case of `O=C(O)c1cc2c(nc1N1CCCC1)CCN(C1CCOCC1)CC2`, the cytotoxicity at 10 µM came to 3.02%.

In the case of `O=c1[nH]c(=O)n(CC(O)c2ccc(F)cc2F)cc1Cl` (stereo not given), the cytotoxicity at 10 µM was 2.64%.

Consider `Cc1ccc(C(=O)N2CCN(CCc3ccccc3)CC2)c(=O)[nH]1`, for which the cytotoxicity at 10 µM was -7.1%.

Regarding `CCCN1CCc2nc(SCc3ccc(F)cc3)[nH]c(=O)c2C1`, the cytotoxicity at 10 µM was -3.37%.

`c1coc(-c2noc(CN3CCCCC3Cn3cncn3)n2)c1` (stereo not given): the cytotoxicity at 10 µM is -0.915%.

Consider `COc1cccc(CN2CC[C@H]3[C@@H](C2)[C@H](c2ccsc2)CN3C(C)=O)c1`, for which the cytotoxicity at 10 µM is -5.61%.

Take `COC(=O)CN(C)C1CCc2ccccc21` (stereo not given): the cytotoxicity at 10 µM was -7.59%.

Consider `CCc1ocnc1C(=O)N1CCC(n2cc(-c3ccsc3)nn2)CC1`, for which the cytotoxicity at 10 µM came out at 1.47%.

Consider `O=C1CN(C(=O)c2cc(-c3ccco3)nc3c(Cl)cccc23)CCN1`, for which the cytotoxicity at 10 µM was -5.2%.

For the compound `CCN(C)CC1CCN(c2ncc(Br)cn2)C1` (stereo not given), the cytotoxicity at 10 µM is -2.55%.

As for `CCN1CCN(c2nc(O)cc(Cc3ccccc3F)n2)CC1`, the cytotoxicity at 10 µM is -1.83%.

Turning to `Cc1nn(C)cc1C(=O)N1CCCn2nc(CN3CC[C@H](F)C3)cc2C1`, the cytotoxicity at 10 µM was -7.88%.

As for `Cc1cnn(CCNCC(=O)N2CCN(c3ccccn3)CC2)c1`, the cytotoxicity at 10 µM is 1.22%.

For the compound `Cc1cc2c(cc1Cl)C=CC1(CCN(CC(=O)N3CCCC3)CC1)O2`, the cytotoxicity at 10 µM is -8.05%.

Take `Cn1ncc2c1CCCC2NCc1cccnc1` (stereo not given): the cytotoxicity at 10 µM is 0.999%.

For the compound `Cc1cc(-c2ccccc2)nc(C2CCCN2S(C)(=O)=O)n1` (stereo not given), the cytotoxicity at 10 µM is 3.5%.

In the case of `Cc1ccc2c(c1)CN(C(=O)c1ccccc1F)C(CN(C)C)CO2` (stereo not given), the cytotoxicity at 10 µM amounted to 4.66%.

Turning to `O=C(c1ccc(=O)[nH]n1)N1CCCC1CCc1ccccc1` (stereo not given), the cytotoxicity at 10 µM was 8.89%.

In the case of `Cc1nc(C(C)NC(=O)COc2ccc(F)cc2)n[nH]1` (stereo not given), the cytotoxicity at 10 µM was 6.39%.

With `COCC(C)NC(=O)CCSc1ccc(F)cc1` (stereo not given), the cytotoxicity at 10 µM was determined as 1.28%.

As to `COC(=O)c1ccc(N2CCN(C(=O)c3ccncc3)C(C)C2)cc1` (stereo not given), the cytotoxicity at 10 µM was -6.38%.

On to `Cc1nnc([C@H]2C[C@H]3OCC[C@H]3N(S(=O)(=O)CC(C)C)C2)o1`, for which the cytotoxicity at 10 µM is -5.27%.

Turning to `CCN(C)CC1CCN(C(=O)Nc2ccc(-c3cc[nH]n3)cc2)C1` (stereo not given), the cytotoxicity at 10 µM was -6.25%.

Regarding `Nc1cc(N2CCCC(Cc3ccc(F)cc3F)(C(=O)O)C2)ncn1` (stereo not given), the cytotoxicity at 10 µM worked out at 10.6%.

On to `Cc1ccc(CN2C[C@H]3C(=O)N(CC4CC4)C[C@@]3(C(=O)O)C2)c(F)c1F`, for which the cytotoxicity at 10 µM came out at 7.47%.

As for `COc1ccc(C)cc1C(C)NC(=O)NCCCn1cncn1` (stereo not given), the cytotoxicity at 10 µM is 2.62%.

Turning to `COCCc1noc(CN2CCCC(Cn3cncn3)C2)n1` (stereo not given), the cytotoxicity at 10 µM was -2.55%.

`CCC(Nc1nc(C(C)C)nc2c1cnn2C)c1ccc(O)cc1` (stereo not given): the cytotoxicity at 10 µM was -51.2%.

`Cc1cc(C)cc(C(C)NCc2nnc(C)s2)c1` (stereo not given): the cytotoxicity at 10 µM was -5.77%.

Regarding `CC(C)(C)n1ncc(NCCc2ccccc2C(F)(F)F)c(Cl)c1=O`, the cytotoxicity at 10 µM was 57%.

Consider `CCOc1ccc(N2CCC(C(O)c3ccccc3)CC2)nn1` (stereo not given), for which the cytotoxicity at 10 µM is -2.2%.

As to `CNC(=O)[C@@H]1C[C@H]2CN(Cc3ccc(C)s3)C[C@H]2N1C(C)=O`, the cytotoxicity at 10 µM came to 2.76%.

In the case of `N#Cc1cn[nH]c1NCc1cc(I)cc(I)c1O`, the cytotoxicity at 10 µM was 1.11%.

Consider `COc1ccc(-c2noc([C@@H]3C[C@@H](O)CN3C3CCN(C)CC3)n2)cc1`, for which the cytotoxicity at 10 µM is -1.16%.

Consider `Cc1nc(CN2CCc3c(nc(C4CC4)n3C)C2)nc2ccccc12`, for which the cytotoxicity at 10 µM came out at 7.36%.

Turning to `COc1cccc2c1OCC(C(=O)NCCc1nnc(N)s1)C2` (stereo not given), the cytotoxicity at 10 µM is -33.4%.

With `Cc1noc(C[C@@H]2COC[C@H]3CN(C(=O)C4=CCCC4)C[C@@H]23)n1`, the cytotoxicity at 10 µM is -0.91%.

As to `Cc1ccc([C@]2(O)CC[C@H]3CN(Cc4ccc(Cl)cc4Cl)C[C@H]32)nc1`, the cytotoxicity at 10 µM turned out to be 8.32%.

Take `CCCc1nc(C(C)(C)NC(=O)c2ccnn2C)no1`: the cytotoxicity at 10 µM is -10.5%.

Turning to `CN(C)CCn1c2c(ccc1=O)CCN(Cc1ccncc1)CC2`, the cytotoxicity at 10 µM was determined as 3.97%.

As for `CCNc1cc2c(nn1)CCN(C(=O)Cc1ccc3c(c1)CCO3)C2`, the cytotoxicity at 10 µM was 1.42%.

On to `Cc1c(COC(C)C)cccc1NC(=O)N1CCCC(CO)C1` (stereo not given), for which the cytotoxicity at 10 µM was -5.44%.

`CC(C)c1noc(C(C)N2CCN(Cc3cccs3)CC2)n1` (stereo not given): the cytotoxicity at 10 µM is -6.18%.

With `COc1ccc(C[C@H]2CN(Cc3ccoc3)CC[C@@H]2OC)cc1`, the cytotoxicity at 10 µM was 2.51%.

With `Cc1noc(C2CCN(C(=O)c3cc(Cl)c(Cl)n3C)CC2)n1`, the cytotoxicity at 10 µM came out at 10.7%.

`CCC(c1ccccc1)S(=O)(=O)CCO` (stereo not given): the cytotoxicity at 10 µM is -136%.

On to `CC(Cn1cccn1)NCc1cnc(N2CCCC2)nc1` (stereo not given), for which the cytotoxicity at 10 µM is -13%.

On to `Cn1nc(-c2ccccc2)c(Br)c1C(=O)O`, for which the cytotoxicity at 10 µM was -48.3%.

For the compound `Cc1ccc(N2CCCC(c3[nH]ncc3Cc3ccccc3)C2)nn1` (stereo not given), the cytotoxicity at 10 µM came out at 10.4%.

Take `CC(NC(=O)Nc1ccc(N2CCCC2)nc1)c1nncn1C` (stereo not given): the cytotoxicity at 10 µM is -12.6%.

Turning to `CCc1nc2n(n1)CCCC2NC(=O)Nc1ccc(SC)c(F)c1` (stereo not given), the cytotoxicity at 10 µM was determined as 5.08%.

For `Cc1cc(CCC(N)=O)cc(C2CCCN2Cc2ccccn2)n1` (stereo not given), the cytotoxicity at 10 µM was -16.7%.

For `CCCC(=O)N1CCOC2(COCCN(CC(=O)NC)C2)C1` (stereo not given), the cytotoxicity at 10 µM was -3.58%.

In the case of `O=C(NC[C@]12COC[C@H]1CN(Cc1nccs1)C2)c1ccccc1`, the cytotoxicity at 10 µM is -11.8%.

Consider `C[C@@H]1CN(C(=O)C2CCOCC2)C[C@]12CCN(c1cccnc1)C2=O`, for which the cytotoxicity at 10 µM was 6.95%.

For `O=C(CCCOc1ccccc1F)Nc1cc[nH]n1`, the cytotoxicity at 10 µM was -11%.

`N#Cc1ccc(CNC2CCN(CCc3ccncc3)CC2)cc1`: the cytotoxicity at 10 µM is -5.03%.

`CCC(=O)N1CCC2(CC1)CC(N1CCOCC1)c1cc(C)ccc12` (stereo not given): the cytotoxicity at 10 µM is -149%.

For the compound `O=C(C1CCCO1)N1CCc2ncnc(NC3CCC3)c2CC1` (stereo not given), the cytotoxicity at 10 µM was -5.16%.

On to `O=C(O)CCc1cc2n(n1)CCN(Cc1cnc(N3CCCC3)nc1)C2`, for which the cytotoxicity at 10 µM was -1.89%.

As for `CCS(=O)(=O)c1ccccc1N1CCC(NC(=O)c2ccc[nH]2)CC1`, the cytotoxicity at 10 µM was -8.26%.

Regarding `CCc1ncc(C(=O)N2CCCC(c3nccn3CCOC)C2)cn1` (stereo not given), the cytotoxicity at 10 µM was -0.262%.

On to `Cc1cc(CNc2ccc(C(=O)N3CCc4ccccc43)cn2)on1`, for which the cytotoxicity at 10 µM was -0.0529%.

As to `O=C(NC[C@H]1C[C@@H]2CN(C(=O)c3ccno3)C[C@@H]2O1)C1CCC1`, the cytotoxicity at 10 µM is -5.21%.

With `O=C(Nc1cccnc1)[C@H]1C[C@H]2OCC[C@H]2N(CC2CC2)C1`, the cytotoxicity at 10 µM was 4.7%.

`O=C(CNC(=O)N(Cc1ccoc1)C1CCCCC1)N1CCCC1`: the cytotoxicity at 10 µM is -1.3%.

With `N#Cc1ccc(OC2CCN(C(=O)c3ccc(Br)o3)CC2)nc1`, the cytotoxicity at 10 µM turned out to be 11.2%.

Consider `CCc1c(C)nc(N)nc1N1CCCC(c2nc(CCOC)no2)C1` (stereo not given), for which the cytotoxicity at 10 µM amounted to 31.5%.

As for `CNc1snc(C)c1C(=O)N1CCCC(n2ccnc2C(C)C)C1` (stereo not given), the cytotoxicity at 10 µM was found to be 1.66%.

On to `CN(C)C(=O)CO[C@H]1CN(Cc2ccc(F)cc2)[C@@H]2CCCO[C@H]12`, for which the cytotoxicity at 10 µM is -22.3%.

Regarding `Cc1noc([C@@H]2C[C@@H]3CCN(CC4CCOCC4)C[C@H]3O2)n1`, the cytotoxicity at 10 µM is -130%.

For the compound `COc1ccccc1OCC(=O)NCC(O)(c1ccccc1)C1CC1` (stereo not given), the cytotoxicity at 10 µM was -16.1%.

For `O=C1COC2(CCN(Cc3ccc(F)cc3)CC2)CN1`, the cytotoxicity at 10 µM is -25.7%.

Regarding `COC(=O)Cn1c(=O)[nH]c2cn(-c3cccc(Cl)c3)c(=O)n21`, the cytotoxicity at 10 µM is -1.39%.
